High-throughput results (PubChem)
This is a sample that favours compounds with a hit; in the whole collection about 3.5% have one here.
MrgX1 antag: blocks BAM8-22 activation of human MrgX1 receptor. MRGX1-HEK293 calcium flux, Fluo-4, BAM8-22 antagonism; active compounds read low. B-score at 10 µM. AID 588676. actives 1.3% (n = 310,000);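 active = calcium-response B-score plate-corrected more than 3 library SD below zero, starting fluorescence within 5 deviations, no agonist response on first addition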;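 note: peak minus trough fluorescence over baseline after final BAM8-22 challenge near maximal dose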
Target sequence (Q96LB2 whole entry, looked up): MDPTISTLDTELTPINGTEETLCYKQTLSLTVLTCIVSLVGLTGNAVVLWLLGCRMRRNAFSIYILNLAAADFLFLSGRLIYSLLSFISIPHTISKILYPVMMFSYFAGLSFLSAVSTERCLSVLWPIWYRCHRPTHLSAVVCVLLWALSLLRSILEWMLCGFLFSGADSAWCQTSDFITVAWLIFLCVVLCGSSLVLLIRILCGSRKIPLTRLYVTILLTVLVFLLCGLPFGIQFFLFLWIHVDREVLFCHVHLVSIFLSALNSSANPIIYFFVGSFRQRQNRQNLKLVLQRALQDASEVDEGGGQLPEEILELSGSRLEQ
MrgX1 ag: agonists of human MrgX1 receptor; Q96LB2; MrgX1-HEK293 cells, Fluo-4 calcium fluorescence, agonist mode; active compounds read high; B-score at 10 µM; actives 0.44% (n = 310,000); AID 588627;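 active = calcium response B-score plate-corrected fluorescence ratio at least 3 library SD, with starting fluorescence B-score inside 5 SD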
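Test system: HEK293 cells stably expressing human MrgX1 receptor; Input: fifteen thousand cells per well; Dosing: compound delivered in addition one of three; Schedule: overnight seeding, then 1 h dark dye loading; Technique: Fluo-4 NW calcium fluorescence; Measure: B-scored fluorescence response ratio; Controls: positive and negative controls per plate.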
RGS4 act: RGS4 potentiation or activation; HEK293 M3R/inducible RGS4, carbachol calcium flux Fluo4; active compounds read low; B-score at 10 µM; actives 0.92% (n = 310,000); AID 463111;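 active = B-score of the integrated calcium signal more than 4 SD below the library mean, with starting fluorescence not abnormally high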;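 note: negative B-score means reduced calcium response which marks RGS4 activation or potentiation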
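Detection: kinetic calcium fluorescence imaging with Fluo4-AM dye, 2 µM / Material: HEK293 cells with stable M3R and inducible RGS4 / Schedule: recording 10 s baseline at 1 Hz, 100 s post-agonist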
RGS4 block: inhibitors of human RGS4 | HEK293 M3R/RGS4 inducible, Fluo-4 calcium flux; active compounds read high; triggered by carbachol at its EC20 | AID 463165 | B-score at 10 µM | actives 0.45% (n = 310,000);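 active = B-score, a plate-corrected calcium signal, over three deviations above library mean, with baseline fluorescence within five deviations of library mean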;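 note: RGS4 expression induced by doxycycline in cells with stable M3 receptor; B-score is computed from the integrated fluorescence ratio over baseline after carbachol; higher B-score means a larger calcium signal and so more RGS4 inhibition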
Target sequence (P49798 whole entry, looked up): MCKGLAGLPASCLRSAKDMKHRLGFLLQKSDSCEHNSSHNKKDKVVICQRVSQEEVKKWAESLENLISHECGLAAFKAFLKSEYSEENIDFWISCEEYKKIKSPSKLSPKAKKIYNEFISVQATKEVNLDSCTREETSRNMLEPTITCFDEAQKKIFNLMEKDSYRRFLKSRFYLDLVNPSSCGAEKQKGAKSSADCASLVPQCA
MrgX1 allo act: allosterically activates human MrgX1 receptor signaling. AID 588675. actives 0.63% (n = 310,000). B-score at 10 µM. Q96LB2. MrgX1-HEK293, Fluo-4 calcium flux, FDSS; active compounds read high;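 active = plate-corrected calcium response at least 3 library SD above typical, normal starting fluorescence, not activating the receptor alone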;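 note: compound read alongside a low EC10 to EC30 dose of BAM8-22 agonist; peak minus trough fluorescence over baseline measured at the second addition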
RGS4 act valid: confirmation of RGS4 activators. shares compounds with RGS4 act. actives 89% (n = 1,100). HEK293 M3R/RGS4 inducible, carbachol calcium flux Fluo4. inhibition, % at 10 µM. AID 602282;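 active = inhibition above 3 SD of the buffer control wells, cut at about 41% in these data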;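 note: signal is the integrated peak-minus-minimum Fluo4 fluorescence over baseline ratio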
M3R Ca counter: activity in cells without induced RGS4 expression; HEK293 M3R non-induced RGS4, Fluo4 calcium flux; after carbachol challenge at its EC90; actives 82% (n = 1,100); shares compounds with RGS4 act; inhibition, % at 10 µM;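 active = inhibition exceeding 3 SD of buffer-only control wells, cut at about 26% in these data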;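 note: percent drop in integrated peak-minus-baseline over baseline Fluo4 ratio after carbachol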
Large screens that a line does not name were inactive (follow-up assays come after a bar, where shown).

CC1(C)CC(=O)C2=C(C1)N(c1ccc(Cl)cc1)C(=O)C2(O)C(F)(F)F (configuration not stated)	RGS4 act -14.3 | RGS4 act valid 79.0 | M3R Ca counter 26.8
O=C(CN1CCCC1)N1c2ccccc2Sc2ccccc21	RGS4 act -9.52 | RGS4 act valid 92.0 | M3R Ca counter 69.3
CC1=NNC(=O)/C1=C\c1cn(-c2ccccc2)nc1-c1ccccc1	RGS4 act -11 | RGS4 act valid 70 | M3R Ca counter 34
O=C(O)CCc1ccc(-c2ccc(Cl)cc2)o1	none
CC(C)(C)C(O)(CC#CCN1CCCC1)c1ccccc1 (configuration not stated)	RGS4 act -9.4 | RGS4 act valid 76 | M3R Ca counter 31
CCOC(=O)[C@@H]1[C@H]2COc3cc(OC)ccc3[C@@H]2N2C(=O)N(c3ccc(OC)cc3)C(=O)[C@]12C	none
COc1ccc2c(C)c(CCC(=O)NCCCN3CCCC3=O)c(=O)oc2c1C	RGS4 act -8.9 | RGS4 act valid inactive | M3R Ca counter inactive
Cc1ccccc1CN1C(=O)/C(=C\c2ccc(C(=O)NCCN3CCOCC3)cc2)Sc2ccccc21	RGS4 act -12.1 | RGS4 act valid 90.5 | M3R Ca counter 81.3
COc1ccccc1NC(=O)c1ccccc1Oc1ccccc1	MrgX1 antag -5.94, RGS4 act -9.19 | RGS4 act valid 86.0 | M3R Ca counter 50.3
Cc1ccc(S(=O)(=O)Nc2cccc(C(=O)NCCCn3ccnc3)c2)cc1F	none
CN(Cc1cnccn1)Cc1nc(Cc2cccc(F)c2)no1	none
COc1cccc(/C=N/n2c(-c3n[nH]c4c3CCC4)n[nH]c2=S)c1O	RGS4 act -9.07 | RGS4 act valid 93.5 | M3R Ca counter 93.3
O=C(c1ccc2c(c1)OCO2)C1CCCN(Cc2ccccc2OC(F)F)C1 (configuration not stated)	RGS4 act -7.7 | RGS4 act valid 72.5 | M3R Ca counter 29.8
CN(C)CCC#CC(O)(c1ccccc1)c1ccccc1	RGS4 act -9.9 | RGS4 act valid 88 | M3R Ca counter 47
OC(C#CCN1CCCC1)(c1ccccc1)c1cccc(F)c1 (configuration not stated)	RGS4 act -8.4 | RGS4 act valid 92 | M3R Ca counter 96
Cc1ccc(C(=O)COC(=O)CCC(=O)Nc2ccccc2Cl)cc1[N+](=O)[O-]	none
C=C1CCN([C@@H](CC(C)C)C(=O)N2CCCC2)S(=O)(=O)c2ccccc21	none
C(#CCN1CCCC1)CC(c1ccccc1)c1ccccc1	RGS4 act -13 | RGS4 act valid 92 | M3R Ca counter 93
O=C(Cn1nc2ccccc2n1)N/N=C/c1ccc(F)cc1	none
CC1CN2C(c3ccc(Cl)cc3)=CSC2=N1 (configuration not stated)	none
Cc1cc(S(=O)(=O)NCCCN2CCOCC2)c(C)cc1Cl	none
Cc1ccccc1S(=O)(=O)Cc1ccc(C(=O)NC(C)c2ccc3c(c2)OCCO3)o1 (configuration not stated)	none
CC(O)CN(C)CC/C=C1/c2ccccc2CSc2ccccc21 (configuration not stated)	RGS4 act -7.86 | RGS4 act valid 73.0 | M3R Ca counter 83.8
COc1ccc(CN2CCC(Oc3cc(C(=O)NC4CC4)ccc3OC)CC2)c(O)c1	none
Cc1cc(NC(=O)CSCC(=O)Nc2cccc(S(=O)(=O)N3CCCCCC3)c2)no1	none
COc1ccccc1/C=C1\SC(=S)N(CC(=O)NC2CCS(=O)(=O)C2)C1=O (configuration not stated)	none
CC(C)(C)N(Cc1ccccc1)C(=O)c1ccc2c(c1)OCCO2	RGS4 act -9.2 | RGS4 act valid 92.0 | M3R Ca counter 53.8
CN1CCC(C2(O)c3ccccc3CCc3ccccc32)CC1	RGS4 act -10 | RGS4 act valid 62 | M3R Ca counter 84
O=C(CN1CCCC1)N1c2ccccc2C=Cc2ccccc21	RGS4 act -10 | RGS4 act valid 82 | M3R Ca counter 41
O=C(Nc1ccc(S(=O)(=O)N2CCOCC2)cc1)c1c(F)cccc1F	none
COc1ccc(NC2=NCC(Cc3ccc(Br)cc3)S2)cc1 (configuration not stated)	RGS4 act -8.85 | RGS4 act valid 94.0 | M3R Ca counter 82.8
O=C(CSCc1ccccc1)Nc1ccc2c(c1)OCO2	none
Oc1ccc(/C=N/n2cc(-c3ccccc3)[nH]c2=S)cc1	none
COc1cccc(CN2CCN(C(c3ccccc3)c3ccccc3)CC2)c1O	RGS4 act -8.79 | RGS4 act valid 91.5 | M3R Ca counter 74.8
COc1cccc(OCCn2cc(C(=O)c3ccco3)c3ccccc32)c1	RGS4 act -11 | RGS4 act valid 90 | M3R Ca counter 50
CCc1nc2ccccc2c(C(=O)OCC(=O)Nc2cccc(S(=O)(=O)NC3=NCCCCC3)c2)c1C	RGS4 act -7.71 | RGS4 act valid 63.5 | M3R Ca counter inactive
CC(C)Oc1cccc(C(=O)NC(=S)Nc2ccc(N3CCN(C)CC3)cc2)c1	RGS4 act -10.5 | RGS4 act valid 92.0 | M3R Ca counter 92.8
Cc1cc(C)cc(NC(=O)NCc2c(-c3ccccc3)noc2C)c1	none
O=C(NCc1ccncc1)c1ccccc1Nc1ccc(SC(F)F)cc1	RGS4 act -8.89 | RGS4 act valid 92.5 | M3R Ca counter 84.8
Cc1ccc(C(=O)N2CCC(C(=O)c3c(C)cc(C)cc3C)CC2)cc1	none
c1ccc(COc2ccc(CN3CCN(c4ccccn4)CC3)cc2)cc1	RGS4 act -8.3 | RGS4 act valid 90 | M3R Ca counter 58
CC(=O)c1cccc(NC(=S)NC2CCCCCCC2)c1	none
CC1CCCN(C(=O)c2cc3ccccc3cc2O)C1 (configuration not stated)	none
O=S1(=O)CCO[C@H]2Cc3ccccc3[C@H]2N1Cc1ccc(F)cc1	none
CCOC(=O)N1CCC(N2CCN(Cc3ccccc3)C(CCO)C2)CC1 (configuration not stated)	none
Cc1ccc(NC(=O)c2ccco2)c(NC(=O)c2ccc(Cl)cc2)c1	none
COc1ccccc1/C=N/OCC(=O)NCc1ccc2c(c1)OCO2	none
O=C(CSc1nnc(NC(=O)c2ccco2)s1)Nc1ccccc1Br	none
